The text below walks through data of PMC6198128 (Redox Biology, 2018).

The test system of experiment [1] is MRC-5 (human lung fibroblast). The experiment in a line: Alamar blue cytotoxicity assay, MRC-5. The class given is cell-based. The settings on record: read-out: IC50 in µM. A general note: Alamar Blue is a resazurin reagent that responds to reducing activity.
The subject of experiment [2] is HepG2 (human hepatocellular carcinoma). The experiment can be described thus: Alamar blue cytotoxicity assay, HepG2. The class given is cell-based. To be noted: read-out: IC50 in µM.
For experiment [3], the system named is HL-60 cells. The experiment can be described thus: Morphological analysis. The settings on record: 24 and 48 h, DOX 2 µM, OXA 2.5 µM; for cell morphology: HL-60, May-Grunwald-Giemsa; for forward light scatter (FSC) / side scatter (SCC): HL-60, flow cytometry. The class given is cell-based, human. An outline of the steps: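 HL-60 cells were treated for 24 and 48 h, then stained with May-Grunwald-Giemsa and examined by light microscopy. In parallel, forward and side light scatter were quantified by flow cytometry, recording 10^4 events per sample with debris excluded. Vehicle was the negative control, with doxorubicin and oxaliplatin as positive controls.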
In general terms: Flow cytometry measures light scatter and fluorescence of single cells or particles in a stream.

Experiment [4] has as its system HCT116 (human colon carcinoma). The experiment in a line: Alamar blue cytotoxicity assay, HCT116. In kind it is cell-based. The settings on record: read-out: IC50 in µM.
For experiment [5], the system named is HL-60 cells. In kind it is cell-based, human. To be noted: for apoptotic cells (annexin V-FITC/PI): HL-60, 24 and 48 h, p < 0.05, DOX 2 µM, OXA 2.5 µM; for effect of pretreatment on complex-induced apoptosis: HL-60, 2 h pretreatment (5 mM NAC or 5 µM inhibitor), then 4 µM complex for 48 h.
The test system of experiment [6] is HL-60 cells. The experiment in a line: Mitochondrial transmembrane potential. The class given is cell-based, human. To be noted: HL-60, rhodamine 123, 24 h, p < 0.05; DOX 2 µM, OXA 2.5 µM. In short, it runs like this:
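HL-60 cells were grown in RPMI-1640 with 10% FBS, 2 mM L-glutamine and 50 µg/mL gentamycin at 37 °C, 5% CO2. After treatment, cells were loaded with rhodamine 123 (5 µg/mL) for 15 min at 37 °C in the dark and washed in saline.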

The test system of experiment [7] is HL-60 cells. The class given is cell-based, human.
Experiment [8] deals with HL-60 (human promyelocytic leukemia). The experiment can be described thus: Alamar blue cytotoxicity assay, HL-60. The class given is cell-based. To be noted: read-out: IC50 in µM.
For another experiment, the system named is B16-F10 (mouse melanoma). The experiment in a line: Alamar blue cytotoxicity assay, B16-F10. In kind it is cell-based. The settings on record: read-out: IC50 in µM.
The subject of experiment [9] is MCF-7 (human breast carcinoma). The experiment can be described thus: Alamar blue cytotoxicity assay, MCF-7. In kind it is cell-based. To be noted: read-out: IC50 in µM.
For a further experiment, the system named is calf thymus DNA (ctDNA). The experiment can be described thus: DNA intercalation assay. The class given is binding. The settings on record: cell-free, 15 µg/mL ctDNA, 1.5 µM ethidium bromide; complex 5, 10 and 20 µM; doxorubicin 10 µM. In short, it runs like this:
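Ethidium bromide displacement from calf thymus DNA in saline: 15 µg/mL ctDNA, 1.5 µM ethidium bromide, test compound at 5, 10 and 20 µM. Vehicle (0.1% DMSO) was the negative control and doxorubicin (10 µM) the positive control. Fluorescence was read at excitation 320 nm and emission 600 nm. Lower fluorescence was taken as intercalation.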

For another experiment, the system named is caspase-3 in HL-60 cells. The experiment in a line: Caspase-3 colorimetric activation assay. The settings on record: HL-60, DEVD-pNA substrate, 48 h, p < 0.05; DOX 2 µM. In kind it is cell-based, human. In short, it runs like this:
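HL-60 cells were treated with test compound and lysed, and caspase-3 activity was read with a colorimetric kit using DEVD-pNA substrate, with absorbance at 405 nm. Total protein was measured by Bradford, and activity was expressed as specific activity per 10 mg protein. Data are mean ± S.E.M., with ANOVA and Student–Newman–Keuls test (p < 0.05) against vehicle.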

The subject of experiment [10] is SCC-9 (human oral squamous cell carcinoma). The experiment in a line: Alamar blue cytotoxicity assay, SCC-9. The class given is cell-based. The settings on record: Homo sapiens, SCC-9, 72 h, read-out: IC50 in µM.
The test system of experiment [11] is HL-60 cells. The experiment can be described thus: Internucleosomal DNA fragmentation and cell cycle distribution. In kind it is cell-based, human. An outline of the steps: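 After 24 or 48 h treatment, HL-60 cells were permeabilized and stained with propidium iodide, and DNA content was measured by flow cytometry. 10^4 events were recorded per sample with debris excluded. Sub-G0/G1 was taken as internucleosomal DNA fragmentation, alongside G0/G1, S and G2/M fractions. Doxorubicin and oxaliplatin were positive controls; ANOVA with Student–Newman–Keuls test.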

Experiment [12] relates to PBMC (human peripheral blood mononuclear cells). The experiment can be described thus: Alamar blue cytotoxicity assay, PBMC. The class given is cell-based. To be noted: 72 h, read-out: IC50 in µM.
Experiment [13] relates to HSC-3 (human oral squamous cell carcinoma). The experiment in a line: Alamar blue cytotoxicity assay, HSC-3. In kind it is cell-based. The settings on record: read-out: IC50 in µM.
Experiment [14] has as its system K-562 (human chronic myelogenous leukemia). The experiment can be described thus: Alamar blue cytotoxicity assay, K-562. The class given is cell-based. To be noted: read-out: IC50 in µM.
Experiment [15] relates to non-cancer cells (MRC-5 and PBMC). The experiment in a line: Alamar blue cytotoxicity assay, non-cancer cells. In kind it is cell-based, human. To be noted: not cytotoxic at the concentrations tested, 72 h. In short, it runs like this: (§1)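 Human and mouse cell lines plus primary human PBMC (donor informed consent) grown in RPMI-1640 with 10% FBS, 2 mM L-glutamine and 50 μg/mL gentamycin at 37 °C, 5% CO2. Cells were mycoplasma-checked and >90% trypan-blue viable at start. Vehicle served as negative control; doxorubicin, oxaliplatin and piplartine were positive controls. Effect was taken as % of control absorbance, with IC50 and 95% CI from nonlinear regression.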

The subject of experiment [16] is eight cancer cell lines (HL-60, K-562, HCT116, MCF-7, HepG2, HSC-3, SCC-9 and B16-F10). The experiment can be described thus: Alamar blue cytotoxicity assay, panel of cancer cell lines. In kind it is cell-based. To be noted: not cytotoxic at the concentrations tested, 72 h. In short, it runs like this:
as §1

The mark [17] stands for this setting: HL-60, 2 µM, 24 h of incubation.
Setting [18] is: HL-60, 2 µM, 48 h of incubation.
Setting [19] is: HL-60, 2.5 µM, 24 h of incubation.
The mark [20] stands for this setting: HL-60, 2.5 µM, 48 h of incubation.

Values joined by “and” are separate entries in the source; they are usually repeats but may differ in a detail not shown here. Equal values may be shown once. Read-outs that look alike come from different tables or passages of the source. A value given as a limit tells only on which side of the number the result lay.

Consider `COc1cccc2c1C(=O)c1c(O)c3c(c(O)c1C2=O)C[C@@](O)(C(=O)CO)C[C@@H]3O[C@H]1C[C@H](N)[C@H](O)[C@H](C)O1` [DOX, Doxorubicin], for which the IC50 in experiment [1] (Homo sapiens, MRC5, 72 h) came to 1.5 µM; in experiment [2] (Homo sapiens, HepG2, 72 h), 0.1 µM; in experiment [4] (Homo sapiens, HCT-116, 72 h), 0.1 µM; in experiment [8] (Homo sapiens, HL-60, 72 h), 0.3 µM; in the experiment on B16-F10 (mouse melanoma) (Mus musculus, B16-F10, 72 h), 0.1 µM; in experiment [9] (Homo sapiens, MCF7, 72 h), 1.1 µM. Further, the 50% inhibitory concentration (IC50) in experiment [10] was determined as 0.5 µM; in experiment [12] (Homo sapiens, PBMC) it was 5.1 µM; in [13] (Homo sapiens, HSC-3, 72 h) it was 0.3 µM; in experiment [14] (Homo sapiens, K562, 72 h), 0.3 µM. In the experiment on HL-60 cells [3], the cell morphology result is “cell shrinkage, chromatin condensation and nuclear fragmentation”. Besides, the “forward light scatter (FSC)” value in the experiment with HL-60 cells [3] was “decrease in FSC”. The “side scatter (SCC)” value in the experiment on HL-60 cells [3] is reported as “transient increase in SCC”. Further, the “apoptotic cells (annexin V-FITC/PI)” value in the experiment on HL-60 cells [5] was “increase in apoptotic cells”. In addition, the mitochondrial transmembrane potential entry in the experiment on HL-60 cells [6] is on record as “reduced the mitochondrial transmembrane potential”. In addition, in the experiment with HL-60 cells [7], the “reduction of the number of viable cells” value was 57.1% and 87.9%. For the same compound, in the experiment with calf thymus DNA (ctDNA), the “ethidium bromide fluorescence (displacement from ctDNA)” value is listed as “reduced the fluorescence intensity of ethidium bromide”. Moreover, the caspase-3 activation entry with caspase-3 in HL-60 cells is recorded as “caused caspase-3 activation”. Moreover, the “DNA content (%) G0/G1” value in the experiment with HL-60 cells [11] (setting [17]) amounted to 19.9 ± 2.5 %; in the experiment on HL-60 cells [11] (setting [18]) it was 21.9 ± 3.0 %. Besides, the “DNA content (%) G2/M” value in the experiment on HL-60 cells [11] (setting [17]) came to 8.9 ± 1.5%; in the experiment on HL-60 cells [11] (setting [18]) it was 3.8 ± 0.9 %. Moreover, the results for the “DNA content (%) S” value in the experiment with HL-60 cells [11] (setting [17]) and with HL-60 cells [11] (setting [18]) were 6.6 ± 1.6 % and 6.5 ± 0.6 %, respectively. The “DNA content (%) Sub-G0/G1” value in the experiment with HL-60 cells [11] (setting [17]) amounted to 57.2 ± 2.5 %; with HL-60 cells [11] (setting [18]), 65.5 ± 2.8 %.
With `O=C1[O][Pt]2([NH][C@@H]3CCCC[C@H]3[NH]2)[O]C1=O` [OXA, oxaliplatin], the IC50 in [1] (MRC-5 non-cancer cells, alamar blue, 72 h) amounted to 1.3 µM; in experiment [2] (HepG2, alamar blue, 72 h), 2.2 µM; in [4] (HCT116, alamar blue, 72 h), 4.1 µM; in [8] (HL-60, alamar blue, 72 h) it was 0.6 µM; with B16-F10 (mouse melanoma) (B16-F10, alamar blue, 72 h) it was 2.2 µM; in [9] (MCF-7, alamar blue, 72 h) it was 5.7 µM. Besides, the 50% inhibitory concentration (IC50) stood at 9.4 µM in experiment [12] (PBMC non-cancer cells, alamar blue); 3.1 µM in experiment [13] (HSC-3, alamar blue, 72 h); 1 µM in experiment [14] (K-562, alamar blue, 72 h). The cell morphology entry with HL-60 cells [3] is “cell shrinkage, chromatin condensation and nuclear fragmentation”. The “forward light scatter (FSC)” value in the experiment with HL-60 cells [3] is “decrease in FSC”. Further, the “side scatter (SCC)” value with HL-60 cells [3] is “transient increase in SCC”. Moreover, the “apoptotic cells (annexin V-FITC/PI)” value in the experiment on HL-60 cells [5] is “increase in apoptotic cells”. In the experiment with HL-60 cells [6], the mitochondrial transmembrane potential result is given as “reduced the mitochondrial transmembrane potential”. Further, the “reduction of the number of viable cells” value with HL-60 cells [7] is 35.6% and 67.7%. Further, the “DNA content (%) G0/G1” value was 29.1 ± 2.4 % in the experiment with HL-60 cells [11] (setting [19]) and 42.9 ± 2.8% in the experiment on HL-60 cells [11] (setting [20]). For the same compound, the results for the “DNA content (%) G2/M” value with HL-60 cells [11] (setting [19]) and in the experiment on HL-60 cells [11] (setting [20]) were 28.1 ± 2.6 % and 23.4 ± 2.6 %, respectively. For the same compound, the “DNA content (%) S” value with HL-60 cells [11] (setting [19]) is reported as 12.6 ± 2.5%; in the experiment with HL-60 cells [11] (setting [20]), 13.2 ± 0.8%. The “DNA content (%) Sub-G0/G1” value came to 20.7 ± 2.9 % with HL-60 cells [11] (setting [19]) and 24.8 ± 1.9 % in the experiment with HL-60 cells [11] (setting [20]). Further, the cell cycle effect result in the experiment on HL-60 cells [11] (HL-60, 2.5 µM, p < 0.05) is “cell cycle arrest at the phase G2/M”.
Take `O=[N+]([O-])c1ccc(-c2nc(-c3ccncc3)c(-c3ccc(F)cc3)[nH]2)cc1` [PD 169316]: the “effect of pretreatment on complex-induced apoptosis” value in the experiment on HL-60 cells [5] is recorded as “reduced the complex-induced apoptosis”.
As for `COc1cc(/C=C/C(=O)N2CCC=CC2=O)cc(OC)c1OC` [PIP, Piplartine], the IC50 in experiment [1] (Homo sapiens, MRC5, 72 h) is 17.3 µM; in [2] (Homo sapiens, HepG2, 72 h) it was 6.3 µM; in [4] (Homo sapiens, HCT-116, 72 h), 5.4 µM; in experiment [8] (Homo sapiens, HL-60, 72 h) it was 14.1 µM; with B16-F10 (mouse melanoma) (Mus musculus, B16-F10, 72 h), 10.6 µM; in [9] (Homo sapiens, MCF7, 72 h), 10.3 µM. The IC50 is 16.5 µM in experiment [10]; 34.2 µM in [12] (Homo sapiens, PBMC); 14.1 µM in experiment [13] (Homo sapiens, HSC-3, 72 h); 18.6 µM in [14] (Homo sapiens, K562, 72 h).
In the case of `N#CC(=C(/N)Sc1ccccc1N)/C(C#N)=C(/N)Sc1ccccc1N` [U-0126], the “effect of pretreatment on complex-induced apoptosis” value in the experiment with HL-60 cells [5] was “reduced the complex-induced apoptosis”.
Take `[Cl][Pt][Cl].c1ccc(P(c2ccccc2)c2ccccc2)cc1.c1ccc(P(c2ccccc2)c2ccccc2)cc1` [cis-[PtCl2(PPh3)2]]: the IC50 in [15] and in experiment [16] was over 31.6 µM throughout.

As usually defined, the IC50 is the point on the concentration scale where inhibition reaches its midpoint.
